According to ChEMBL document CHEMBL3576819, “Design, synthesis, biological evaluation and molecular docking studies of phenylpropanoid derivatives as potent anti-hepatitis B virus agents” (Eur J Med Chem, 2015):

Legend:
[1] = Cytotoxicity against human HepG2.2.15 cells assessed as cell death after 9 days by MTT assay; format: cell-based, HepG2 2.2.15
Procedure, shortened: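 HepG2.2.15 cells (MEM, 10% FBS, 380 µg/ml G418, 37 °C, 5% CO2) seeded at 1×10^5 cells/ml, cultured 24 h, then exposed to various drug concentrations; drug-containing medium renewed every 3 d. OD read at 450 nm after 9 days; percent cell death calculated; CC50 = concentration killing 50% of cells. Means of at least two experiments.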

Hepatitis B virus [2] = test: Antiviral activity against Hepatitis B virus infected in human HepG2.2.15 cells assessed as inhibition of HBsAg secretion by ELISA; format: functional, organism-based; conditions: HepG2 2.2.15
Procedure, shortened: (§1)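 HepG2.2.15 cells (MEM, 10% FBS, 380 µg/ml G418) seeded at 1×10^5 cells/ml, held 24 h at 37 °C, then treated with various drug concentrations; medium with drug renewed every 3 d for up to 9 d. Culture medium sampled on days 3, 6 and 9, stored at -20 °C, and assayed for secreted antigen. Lamivudine as positive control; IC50 = 50% inhibition of secretion; means of at least two experiments.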

Hepatitis B virus [3] = test: Antiviral activity against Hepatitis B virus infected in human HepG2.2.15 cells assessed as inhibition of HBeAg secretion by ELISA; format: functional, organism-based; conditions: HepG2 2.2.15; procedure, shortened: as §1
[4] = Selectivity index, ratio of CC50 for human HepG2.2.15 cells to IC50 for Hepatitis B virus infected in human HepG2.2.15 cells assessed as inhibition of HBsAg secretion; format: functional
Procedure, shortened: (§2)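 Selectivity index computed as CC50/IC50, with CC50 from cell death of HepG2.2.15 cells after 9 days of treatment (OD 450 nm) and IC50 from 50% inhibition of HBeAg or HBsAg secretion in the same cells; medium with drug renewed every 3 d.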

[5] = Selectivity index, ratio of CC50 for human HepG2.2.15 cells to IC50 for Hepatitis B virus infected in human HepG2.2.15 cells assessed as inhibition of HBeAg secretion; format: functional; procedure, shortened: as §2

SMILES | CC50 at 216 h [1] [µM] | IC50 (Hepatitis B virus [2]) [µM] | IC50 (Hepatitis B virus [3]) [µM] | Ratio CC50/IC50 [4] | Ratio CC50/IC50 [5]
COc1ccc(C=O)cc1OC [3,4-DIMETHOXYBENZALDEHYDE] | > 1500 | – | – | – | –
COc1ccc(/C=C/C(=O)O)cc1OC [O,O'-DIMETHYLCAFFEIC ACID] | 535 | > 600 | > 600 | <0.89 | <0.89
O=Cc1ccc2c(c1)OCO2 [PIPERONAL] | 1290 | – | – | – | –
COc1cc(/C=C/C(=O)O)cc(OC)c1OC [SINAPIC ACID METHYL ETHER] | 834 | > 600 | > 600 | <1.39 | <1.39
